Experimental data from ChEMBL document CHEMBL3784976 (J Med Chem, 2016).

Legend:
[1] = Volume of distribution at steady state in rat at 0.5 mg/kg, iv as single dose; type: ADME, organism-based; details: in vivo, read-out: Vdss
Outline: (§1)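 Single intravenous dose of 0.5 mg/kg given to rats, formulated in 100% DMSO.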

[2] = molecular target: T1, Transient receptor potential cation channel subfamily A member 1 (Homo sapiens, UniProt O75762); assay: Agonist activity at human TRPA1 expressed in tetracycline-inducible T-REx expression system transfected CHO cells by 45Ca2+ uptake assay; type: cell-based
Liver microsome [3] = assay: Drug metabolism in human liver microsomes assessed as 3-((3-(2-(4-Chlorophenyl)-2-hydroxyethyl)-1,2,4-oxadiazol-5-yl)-methyl)pyrido[2,3-d]pyrimidin-4(3H)-one formation; type: ADME
[4] = molecular target: T1, Transient receptor potential cation channel subfamily A member 1; assay: Antagonist activity at human TRPA1 expressed in tetracycline-inducible T-REx expression system transfected CHO cells assessed as inhibition of AITC-induced Ca2+ influx preincubated for 2 mins followed by AITC addition measured for 2 mins by Fluo-4 dye based FLIPR assay; type: cell-based
[5] = Apparent intrinsic clearance in human liver microsomes; type: ADME; details: read-out: CLH(app)
[6] = Half life in rat at 0.5 mg/kg, iv administered as single dose; type: ADME, organism-based; details: in vivo; outline: as §1
Liver microsome [7] = assay: Drug metabolism in rat liver microsomes assessed as 3-((3-(2-(4-Chlorophenyl)-2-hydroxyethyl)-1,2,4-oxadiazol-5-yl)-methyl)pyrido[2,3-d]pyrimidin-4(3H)-one formation; type: ADME
[8] = Apparent intrinsic clearance in rat liver microsomes; type: ADME; details: read-out: CLH(app)
[9] = molecular target: T2, Transient receptor potential cation channel subfamily A member 1 (Rattus norvegicus, UniProt Q6RI86); assay: Antagonist activity at rat TRPA1 expressed in tetracycline-inducible T-REx expression system transfected CHO cells assessed as inhibition of AITC-induced Ca2+ influx preincubated for 2 mins followed by AITC addition measured for 2 mins by Fluo-4 dye based FLIPR assay; type: cell-based
[10] = Fraction unbound in rat plasma; type: ADME, cell-free
[11] = molecular target: T2, Transient receptor potential cation channel subfamily A member 1; assay: Agonist activity at rat TRPA1 expressed in tetracycline-inducible T-REx expression system transfected CHO cells by 45Ca2+ uptake assay; type: cell-based
[12] = molecular target: T2, Transient receptor potential cation channel subfamily A member 1; assay: Antagonist activity at rat TRPA1 expressed in tetracycline-inducible T-REx expression system transfected CHO cells assessed as inhibition of AITC-induced 45Ca2+ uptake preincubated for 1 min followed by AITC addition measured after 12 mins; type: cell-based
[13] = Clearance in rat at 0.5 mg/kg, iv as single dose; type: ADME, organism-based; details: in vivo
[14] = molecular target: T1, Transient receptor potential cation channel subfamily A member 1; assay: Antagonist activity at human TRPA1 expressed in tetracycline-inducible T-REx expression system transfected CHO cells assessed as inhibition of AITC-induced 45Ca2+ uptake preincubated for 1 min followed by AITC addition measured after 12 mins; type: cell-based
[15] = molecular target: Transient receptor potential cation channel subfamily V member 1 (Homo sapiens, UniProt Q8NER1); assay: Antagonist activity at human TRPV1 expressed in CHO cells assessed as inhibition of capsaicin-induced Ca2+ influx preincubated for 2.5 mins followed by capsaicin addition measured for 1 min by luminescence assay; type: cell-based
[16] = molecular target: T1, Transient receptor potential cation channel subfamily A member 1; assay: Agonist activity at human TRPA1 expressed in tetracycline-inducible T-REx expression system transfected CHO cells assessed as increase in Ca2+ influx measured for 2 mins by Fluo-4 dye based FLIPR assay; type: cell-based
Outline: (§2)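 FLIPR Tetra Ca2+ flux with Fluo-4 NW dye plus probenecid. Cells were seeded 24 h ahead in medium with […]. Dye loading ran 30 min at 37 °C, then 30 min at RT. Compound was added and agonist signal read for 2 min. Data were expressed as POC of DMSO (low) vs saturating AITC (high: 15 μM human, 200 μM rat) and fitted to a four-parameter equation.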

[17] = molecular target: Transient receptor potential cation channel subfamily V member 3 (Rattus norvegicus); assay: Antagonist activity at rat TRPV3 expressed in tetracycline-inducible T-REx expression system transfected CHO cells assessed as inhibition of […]-induced Ca2+ influx preincubated for 1 min followed by […] addition measured for 1 min by luminescence assay
[18] = molecular target: T2, Transient receptor potential cation channel subfamily A member 1; assay: Agonist activity at rat TRPA1 expressed in tetracycline-inducible T-REx expression system transfected CHO cells assessed as increase in Ca2+ influx measured for 2 mins by Fluo-4 dye based FLIPR assay; type: cell-based; outline: as §2
[19] = Ratio of fCmax in rat at 10 mg/kg, po to IC50 for rat TRPA1 expressed in tetracycline-inducible T-REx expression system transfected CHO cells by 45Ca2+ uptake assay
Outline: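 Rat oral PK dosed at 10 mg/kg in 1% Tween 80/2% HPMC/97% water/methanesulfonic acid pH 2.2. Unbound Cmax divided by rat TRPA1 45Ca2+ IC50.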

[20] = Cmax in rat at 10 mg/kg, po; type: ADME, organism-based; parameters: dose 10 mg/kg, route oral; details: in vivo
Outline: (§3)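 Rat oral PK at 30 mg/kg (10 mg/kg for one analogue) in 1% Tween 80/2% HPMC/97% water with methanesulfonic acid, pH 2.2.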

[21] = Tmax in rat at 10 mg/kg, po; type: ADME, organism-based; details: in vivo
Outline: (§4)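 Rats dosed orally at 30 mg/kg, or 10 mg/kg for one analogue, in 1% Tween 80/2% HPMC/97% water with methanesulfonic acid, pH 2.2.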

Rattus norvegicus [22] = assay: fCmax in rat at 10 mg/kg, po; type: ADME, organism-based; details: in vivo; outline: as §4
[23] = AUC (infinity) in rat at 10 mg/kg, po; type: ADME, organism-based; parameters: dose 10 mg/kg, time infinity, route oral; details: in vivo; outline: as §3
[24] = Half life in rat at 10 mg/kg, po; type: ADME, organism-based; details: in vivo; outline: as §4
[25] = Tmax in rat at 30 mg/kg, po; type: ADME, organism-based; details: in vivo; outline: as §4
[26] = Cmax in rat at 30 mg/kg, po; type: ADME, organism-based; parameters: dose 30 mg/kg, route oral; details: in vivo; outline: as §3
[27] = AUC (infinity) in rat at 30 mg/kg, po; type: ADME, organism-based; parameters: dose 30 mg/kg, time infinity, route oral; details: in vivo; outline: as §3
[28] = Oral bioavailability in rat at 30 mg/kg; type: ADME, organism-based; details: in vivo; outline: as §4
Rattus norvegicus [29] = assay: fCmax in rat at 30 mg/kg, po; type: ADME, organism-based; details: in vivo; outline: as §4
[30] = Half life in rat at 30 mg/kg, po; type: ADME, organism-based; details: in vivo; outline: as §4

T2 sequence (Q6RI86 whole entry): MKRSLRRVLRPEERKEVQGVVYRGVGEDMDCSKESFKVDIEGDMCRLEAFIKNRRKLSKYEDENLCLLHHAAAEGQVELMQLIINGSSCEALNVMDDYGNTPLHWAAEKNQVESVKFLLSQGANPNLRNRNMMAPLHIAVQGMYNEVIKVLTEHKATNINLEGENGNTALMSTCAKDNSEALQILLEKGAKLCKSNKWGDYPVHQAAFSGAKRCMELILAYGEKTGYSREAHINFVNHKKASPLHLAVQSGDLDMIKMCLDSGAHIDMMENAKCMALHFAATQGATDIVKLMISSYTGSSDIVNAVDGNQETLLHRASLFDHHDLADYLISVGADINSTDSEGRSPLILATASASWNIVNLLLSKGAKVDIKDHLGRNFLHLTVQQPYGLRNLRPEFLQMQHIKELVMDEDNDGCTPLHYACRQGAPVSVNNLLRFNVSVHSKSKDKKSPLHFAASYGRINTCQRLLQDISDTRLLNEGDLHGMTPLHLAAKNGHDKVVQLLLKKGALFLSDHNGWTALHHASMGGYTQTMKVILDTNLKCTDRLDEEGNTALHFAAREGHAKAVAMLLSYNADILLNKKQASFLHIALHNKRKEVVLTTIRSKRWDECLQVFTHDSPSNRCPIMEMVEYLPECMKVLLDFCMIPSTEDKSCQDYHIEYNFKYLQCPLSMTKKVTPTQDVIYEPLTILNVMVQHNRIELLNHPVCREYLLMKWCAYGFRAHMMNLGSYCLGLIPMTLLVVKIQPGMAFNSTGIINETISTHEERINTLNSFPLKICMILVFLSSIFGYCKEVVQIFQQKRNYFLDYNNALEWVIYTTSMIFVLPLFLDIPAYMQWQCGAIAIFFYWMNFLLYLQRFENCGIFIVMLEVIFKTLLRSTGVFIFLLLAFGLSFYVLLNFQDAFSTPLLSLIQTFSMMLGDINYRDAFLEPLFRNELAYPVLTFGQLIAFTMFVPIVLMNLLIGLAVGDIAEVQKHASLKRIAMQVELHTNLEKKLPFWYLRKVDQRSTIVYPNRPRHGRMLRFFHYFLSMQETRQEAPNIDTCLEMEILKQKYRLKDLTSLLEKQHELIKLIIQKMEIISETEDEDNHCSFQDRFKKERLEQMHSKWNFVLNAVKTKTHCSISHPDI
T1 sequence (O75762 whole entry): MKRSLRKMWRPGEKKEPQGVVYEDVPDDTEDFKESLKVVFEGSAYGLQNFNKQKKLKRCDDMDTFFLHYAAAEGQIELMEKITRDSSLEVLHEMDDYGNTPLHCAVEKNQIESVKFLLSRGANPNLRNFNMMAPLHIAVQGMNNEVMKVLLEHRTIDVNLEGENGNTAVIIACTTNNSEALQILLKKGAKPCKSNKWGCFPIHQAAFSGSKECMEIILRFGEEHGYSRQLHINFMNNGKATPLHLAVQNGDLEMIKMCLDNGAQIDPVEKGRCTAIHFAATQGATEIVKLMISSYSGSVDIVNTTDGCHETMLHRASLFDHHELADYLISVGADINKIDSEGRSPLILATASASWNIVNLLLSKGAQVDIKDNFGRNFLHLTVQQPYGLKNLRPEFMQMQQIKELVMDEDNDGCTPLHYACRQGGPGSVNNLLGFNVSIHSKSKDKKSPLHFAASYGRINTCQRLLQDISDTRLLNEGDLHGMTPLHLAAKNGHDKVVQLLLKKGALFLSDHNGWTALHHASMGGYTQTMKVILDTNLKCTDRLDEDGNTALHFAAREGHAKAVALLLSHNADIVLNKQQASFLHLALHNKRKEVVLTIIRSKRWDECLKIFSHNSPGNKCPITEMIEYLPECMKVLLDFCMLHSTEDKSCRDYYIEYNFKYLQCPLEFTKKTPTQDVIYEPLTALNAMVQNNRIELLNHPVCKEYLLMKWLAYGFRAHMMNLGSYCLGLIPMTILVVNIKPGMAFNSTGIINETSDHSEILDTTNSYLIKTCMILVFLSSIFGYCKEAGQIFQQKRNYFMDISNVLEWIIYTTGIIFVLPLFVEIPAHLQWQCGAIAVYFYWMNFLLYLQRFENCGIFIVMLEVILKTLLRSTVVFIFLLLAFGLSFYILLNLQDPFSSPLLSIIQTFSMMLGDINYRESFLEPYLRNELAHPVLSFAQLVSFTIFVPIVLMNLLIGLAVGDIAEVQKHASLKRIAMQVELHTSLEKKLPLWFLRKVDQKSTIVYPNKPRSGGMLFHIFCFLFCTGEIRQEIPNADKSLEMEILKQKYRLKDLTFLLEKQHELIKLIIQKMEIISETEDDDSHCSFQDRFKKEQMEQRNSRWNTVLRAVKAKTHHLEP
Chain of Transient receptor potential cation channel subfamily V member 1 (Q8NER1 whole entry): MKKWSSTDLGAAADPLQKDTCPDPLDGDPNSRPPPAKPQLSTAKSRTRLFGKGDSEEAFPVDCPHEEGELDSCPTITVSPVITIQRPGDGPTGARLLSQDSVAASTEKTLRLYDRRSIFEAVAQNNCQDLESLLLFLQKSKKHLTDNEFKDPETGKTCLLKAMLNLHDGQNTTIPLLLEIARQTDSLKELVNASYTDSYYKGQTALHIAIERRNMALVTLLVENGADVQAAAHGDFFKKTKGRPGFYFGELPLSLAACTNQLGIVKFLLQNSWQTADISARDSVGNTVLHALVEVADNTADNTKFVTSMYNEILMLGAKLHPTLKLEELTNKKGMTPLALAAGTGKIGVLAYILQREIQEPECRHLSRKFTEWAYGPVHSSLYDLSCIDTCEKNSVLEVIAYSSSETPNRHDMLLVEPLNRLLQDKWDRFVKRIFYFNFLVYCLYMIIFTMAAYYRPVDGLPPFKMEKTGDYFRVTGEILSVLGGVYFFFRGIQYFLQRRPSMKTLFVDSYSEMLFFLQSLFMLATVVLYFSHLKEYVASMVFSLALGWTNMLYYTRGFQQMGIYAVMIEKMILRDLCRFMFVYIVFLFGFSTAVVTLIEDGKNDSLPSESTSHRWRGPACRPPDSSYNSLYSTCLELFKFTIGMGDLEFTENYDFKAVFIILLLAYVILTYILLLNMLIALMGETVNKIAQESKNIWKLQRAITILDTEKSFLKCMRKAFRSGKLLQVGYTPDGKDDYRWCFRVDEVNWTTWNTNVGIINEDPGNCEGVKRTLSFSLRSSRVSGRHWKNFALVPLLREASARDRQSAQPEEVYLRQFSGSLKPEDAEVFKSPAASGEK

Row | Compound | IC50 [4] | microsomal CLint [5] | microsomal CLint [8] | IC50 [9] | further results
1 | O=c1c2cccnc2ncn1Cc1nc(CCc2ccc(Cl)cc2)no1 | 0.041 µM | 32 µL/min/mg | 131 µL/min/mg | 0.021 µM | Vd [1]: 2 L/kg; EC50 [2]: > 40 µM; Drug metabolism (Liver microsome [3]): metabolite_detected; half-life [6]: 0.3 h; Drug metabolism (Liver microsome [7]): metabolite_detected; fraction unbound [10]: 0.144; EC50 [11]: > 40 µM; IC50 [12]: 0.12 µM; clearance [13]: 98.3 mL/min/kg; IC50 [14]: 0.376 µM
2 | O=C(Cn1cnc2cnccc2c1=O)NCCc1ccc(Cl)cc1 | 1.71 µM | 14 µL/min/mg | 179 µL/min/mg | 1.08 µM | –
3 | Cc1ccc2ncn(CC(=O)NCCc3ccc(Cl)cc3)c(=O)c2c1 | 0.265 µM | – | – | 0.287 µM | –
4 | O=C(Cn1cnc2ccccc2c1=O)NCCc1ccc(Cl)cc1 | > 16.7 µM | 31 µL/min/mg | 104 µL/min/mg | – | –
5 | O=c1c2cccnc2ncn1Cc1nc(CC(F)c2ccc(Cl)cc2)no1 (racemic) | 0.041 µM | 56 µL/min/mg | 94 µL/min/mg | 0.031 µM | –
6 | O=C(Cn1cnc2c(F)cccc2c1=O)NCCc1ccc(Cl)cc1 | 1.33 µM | 40 µL/min/mg | 186 µL/min/mg | 0.791 µM | –
7 | COc1ccc(CCNC(=O)Cn2cnc3c(C)cccc3c2=O)cc1 | – | – | – | 1.37 µM | –
8 | O=C(Cn1cnc2ncccc2c1=O)NCCc1ccc(Cl)cc1 | 1.18 µM | < 14 µL/min/mg | 18 µL/min/mg | 1.17 µM | –
9 | Cc1cccc2c(=O)n(CC(=O)NCCc3ccc(OC(F)F)cc3)cnc12 | 0.685 µM | 194 µL/min/mg | > 399 µL/min/mg | 0.142 µM | EC50 [2]: > 47 µM; IC50 [15]: > 20 µM; EC50 [16]: > 25 µM; IC50 [17]: > 20 µM; EC50 [11]: > 47 µM; IC50 [12]: 2.62 µM; EC50 [18]: > 25 µM; IC50 [14]: 6.27 µM
10 | Cc1ccc2c(=O)n(CC(=O)NCCc3ccc(Cl)cc3)cnc2c1 | > 4.2 µM | 144 µL/min/mg | 829 µL/min/mg | > 16.7 µM | –
11 | C/C(=C\c1noc(Cn2cnc3ncn(C)c3c2=O)n1)c1ccc(Cl)cc1 | 0.071 µM | < 14 µL/min/mg | < 14 µL/min/mg | 0.075 µM | Ratio [19]: 4; Cmax [20]: 6.5 µM; EC50 [2]: > 40 µM; Tmax [21]: 2 h; fCmax (Rattus norvegicus [22]): 0.2 µM; AUC(0-inf) [23]: 117 µM·h; fraction unbound [10]: 0.033; EC50 [11]: > 40 µM; IC50 [12]: 0.055 µM; half-life [24]: 10 h; IC50 [14]: 0.063 µM
12 | C/C(=C\c1nc(Cn2cnc3ncccc3c2=O)no1)c1ccc(Cl)cc1 | – | – | – | – | Vd [1]: 1.4 L/kg; Tmax [25]: 2.7 h; Cmax [26]: 8 µM; AUC(0-inf) [27]: 94.9 µM·h; bioavailability [28]: 32%; half-life [6]: 4.2 h; fCmax (Rattus norvegicus [29]): 0.1 µM; fraction unbound [10]: 0.012; half-life [30]: 5.1 h
